Data reported in ChEMBL document CHEMBL1133943, “N-hydroxyl derivatives of guanidine based drugs as enzymatic NO donors” (Bioorg Med Chem Lett, 2001).

How the values were obtained:
Format in all cases: functional
[1] = target: Nitric oxide synthase 1 (Rattus norvegicus) (UniProt P29476); experiment: NO releasing ability of compound measured through formation of nitrite using nNOS (nitric oxide synthases)
Method in brief: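 Purified nNOS (0.5 unit) incubated with 1 mM substrate in 50 mM HEPES pH 7.4, 500 µL final volume. Mix held 100 µM NADPH, 4 µM FAD, 4 µM FMN, 6 µM BH4, 400 µM DTT, SOD, catalase, 1 mM CaCl2 and 10 µg/mL CaM; shaken at 37 °C. Ethanol quench, then Griess nitrite read at 548 nm against NaNO2 calibration without enzyme. L-arginine as control.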

[2] = target: Nitric oxide synthase, inducible (Homo sapiens) (UniProt P35228); experiment: NO releasing ability of compound measured through formation of nitrite using iNOS (nitric oxide synthases)
Method in brief: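 Purified iNOS (0.5 unit) incubated with 1 mM substrate in 50 mM HEPES pH 7.4 with 100 µM NADPH, 4 µM FAD, 4 µM FMN, 6 µM BH4, 400 µM DTT, SOD, catalase and 1 mM magnesium acetate; shaken at 37 °C. Quenched with ethanol for ≥1 h at room temperature, then Griess reagent; A548 converted via NaNO2 calibration in enzyme-free mixtures.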

[3] = Effect of incubation conditions on the formation of NO2 from the oxidation of compound in the presence of NO2-L-Arg
Method in brief: (§1)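 Base NOS reaction varied by component: 1 mM substrate, 50 mM HEPES pH 7.4, 100 µM NADPH, 4 µM FAD, 4 µM FMN, 6 µM BH4, 400 µM DTT, SOD, catalase, 0.5 unit NOS, shaken at 37 °C for the indicated time. Nitrite determined by Griess reaction after ethanol quench, absorbance 548 nm, with NaNO2 calibration curves lacking enzyme.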

[4] = Effect of incubation conditions on the formation of NO2 from the oxidation of compound in the presence of BH4; method in brief: as §1
[5] = Effect of incubation conditions on the formation of NO2 from the oxidation of compound in the presence of nNOS; method in brief: as §1
[6] = Effect of incubation conditions on the formation of NO2 from the oxidation of compound in the presence of complete system; method in brief: as §1
[7] = Effect of incubation conditions on the formation of NO2 from the oxidation of compound in the presence of NADPH; method in brief: as §1
[8] = target: Nitric oxide synthase 1 (Homo sapiens) (UniProt P29475); experiment: NO releasing ability of compound measured through formation of nitrite using neuronal nitric oxide synthase
Method in brief: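 Incubation with nNOS (0.5 unit) in 50 mM HEPES pH 7.4 at 37 °C, shaken. Mixture: 1 mM substrate, 100 µM NADPH, 4 µM FAD, 4 µM FMN, 6 µM BH4, 400 µM DTT, 100 units SOD, 50 units catalase, 1 mM CaCl2, 10 µg/mL calmodulin. Quenched with ethanol, ≥1 h at room temperature, then Griess reagent, A548. Nitrite is quantified against NaNO2 standards made in enzyme-free mixtures. L-arginine is the reference substrate.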

Sequence of Nitric oxide synthase 1 (Rattus norvegicus) (P29476 whole entry): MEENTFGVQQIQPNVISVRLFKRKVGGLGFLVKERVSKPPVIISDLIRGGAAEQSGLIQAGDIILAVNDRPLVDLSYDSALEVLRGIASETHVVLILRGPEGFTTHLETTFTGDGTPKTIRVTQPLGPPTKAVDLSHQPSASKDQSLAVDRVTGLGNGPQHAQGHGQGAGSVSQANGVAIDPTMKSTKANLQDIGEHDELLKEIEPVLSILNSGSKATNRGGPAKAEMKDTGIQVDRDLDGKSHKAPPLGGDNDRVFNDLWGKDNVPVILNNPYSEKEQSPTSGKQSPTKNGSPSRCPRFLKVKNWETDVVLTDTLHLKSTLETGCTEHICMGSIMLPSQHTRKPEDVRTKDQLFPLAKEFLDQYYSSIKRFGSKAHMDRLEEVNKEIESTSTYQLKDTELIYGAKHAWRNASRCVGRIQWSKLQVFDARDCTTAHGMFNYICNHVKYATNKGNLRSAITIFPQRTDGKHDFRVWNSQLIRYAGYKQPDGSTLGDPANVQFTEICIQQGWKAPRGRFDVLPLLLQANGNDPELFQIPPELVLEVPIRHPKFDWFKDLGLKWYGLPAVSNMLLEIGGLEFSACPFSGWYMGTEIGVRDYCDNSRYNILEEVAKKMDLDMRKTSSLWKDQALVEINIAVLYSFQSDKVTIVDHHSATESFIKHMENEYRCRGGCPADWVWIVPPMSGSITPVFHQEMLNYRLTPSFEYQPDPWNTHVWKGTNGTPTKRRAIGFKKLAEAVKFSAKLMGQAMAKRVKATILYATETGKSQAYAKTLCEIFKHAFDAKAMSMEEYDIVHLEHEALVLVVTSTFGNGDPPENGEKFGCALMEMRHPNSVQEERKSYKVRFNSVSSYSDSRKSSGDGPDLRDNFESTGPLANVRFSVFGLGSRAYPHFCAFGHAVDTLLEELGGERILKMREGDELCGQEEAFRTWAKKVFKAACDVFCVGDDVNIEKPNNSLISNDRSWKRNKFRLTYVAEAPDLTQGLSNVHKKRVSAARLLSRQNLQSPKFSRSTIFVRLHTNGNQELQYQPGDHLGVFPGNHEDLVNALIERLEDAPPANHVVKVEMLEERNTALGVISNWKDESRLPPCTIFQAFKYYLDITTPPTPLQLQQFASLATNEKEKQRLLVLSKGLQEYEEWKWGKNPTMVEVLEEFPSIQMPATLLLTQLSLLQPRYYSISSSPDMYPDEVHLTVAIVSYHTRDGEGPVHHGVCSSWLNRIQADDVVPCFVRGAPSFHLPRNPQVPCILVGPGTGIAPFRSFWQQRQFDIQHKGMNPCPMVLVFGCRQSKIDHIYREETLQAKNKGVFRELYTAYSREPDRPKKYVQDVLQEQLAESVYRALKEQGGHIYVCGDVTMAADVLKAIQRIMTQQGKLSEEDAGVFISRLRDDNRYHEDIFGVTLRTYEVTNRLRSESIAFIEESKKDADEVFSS
Sequence of Nitric oxide synthase, inducible (Homo sapiens) (P35228 whole entry): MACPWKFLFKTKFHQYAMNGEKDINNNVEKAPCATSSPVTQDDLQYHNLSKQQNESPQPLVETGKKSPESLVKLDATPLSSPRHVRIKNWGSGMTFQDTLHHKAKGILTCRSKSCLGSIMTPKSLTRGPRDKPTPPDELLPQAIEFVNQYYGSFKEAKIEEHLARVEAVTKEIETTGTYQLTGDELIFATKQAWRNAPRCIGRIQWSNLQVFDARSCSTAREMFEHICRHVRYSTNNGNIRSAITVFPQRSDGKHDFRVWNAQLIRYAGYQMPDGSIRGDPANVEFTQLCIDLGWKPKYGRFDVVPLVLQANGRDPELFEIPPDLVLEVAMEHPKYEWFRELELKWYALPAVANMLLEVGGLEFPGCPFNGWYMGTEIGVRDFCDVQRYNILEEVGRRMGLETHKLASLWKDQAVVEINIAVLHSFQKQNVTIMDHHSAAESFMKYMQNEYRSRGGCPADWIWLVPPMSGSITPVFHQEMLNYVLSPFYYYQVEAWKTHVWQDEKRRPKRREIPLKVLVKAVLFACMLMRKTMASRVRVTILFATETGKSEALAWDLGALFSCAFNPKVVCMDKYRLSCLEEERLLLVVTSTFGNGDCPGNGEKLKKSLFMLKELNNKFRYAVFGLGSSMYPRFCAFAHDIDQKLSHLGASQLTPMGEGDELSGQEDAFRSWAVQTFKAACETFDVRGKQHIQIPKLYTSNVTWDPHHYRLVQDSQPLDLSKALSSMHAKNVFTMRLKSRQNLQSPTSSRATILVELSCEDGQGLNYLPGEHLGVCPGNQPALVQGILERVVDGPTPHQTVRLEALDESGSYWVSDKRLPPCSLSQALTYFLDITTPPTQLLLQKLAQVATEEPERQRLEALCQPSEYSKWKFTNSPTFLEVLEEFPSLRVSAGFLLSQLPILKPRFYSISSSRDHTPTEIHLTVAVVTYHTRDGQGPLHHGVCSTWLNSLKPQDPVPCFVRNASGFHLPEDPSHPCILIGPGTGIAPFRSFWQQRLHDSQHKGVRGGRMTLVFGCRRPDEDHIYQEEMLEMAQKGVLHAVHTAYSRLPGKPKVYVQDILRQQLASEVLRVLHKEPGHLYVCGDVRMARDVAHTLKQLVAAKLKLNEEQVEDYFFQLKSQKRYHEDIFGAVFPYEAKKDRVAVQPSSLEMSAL
Sequence of Nitric oxide synthase 1 (Homo sapiens) (P29475 whole entry): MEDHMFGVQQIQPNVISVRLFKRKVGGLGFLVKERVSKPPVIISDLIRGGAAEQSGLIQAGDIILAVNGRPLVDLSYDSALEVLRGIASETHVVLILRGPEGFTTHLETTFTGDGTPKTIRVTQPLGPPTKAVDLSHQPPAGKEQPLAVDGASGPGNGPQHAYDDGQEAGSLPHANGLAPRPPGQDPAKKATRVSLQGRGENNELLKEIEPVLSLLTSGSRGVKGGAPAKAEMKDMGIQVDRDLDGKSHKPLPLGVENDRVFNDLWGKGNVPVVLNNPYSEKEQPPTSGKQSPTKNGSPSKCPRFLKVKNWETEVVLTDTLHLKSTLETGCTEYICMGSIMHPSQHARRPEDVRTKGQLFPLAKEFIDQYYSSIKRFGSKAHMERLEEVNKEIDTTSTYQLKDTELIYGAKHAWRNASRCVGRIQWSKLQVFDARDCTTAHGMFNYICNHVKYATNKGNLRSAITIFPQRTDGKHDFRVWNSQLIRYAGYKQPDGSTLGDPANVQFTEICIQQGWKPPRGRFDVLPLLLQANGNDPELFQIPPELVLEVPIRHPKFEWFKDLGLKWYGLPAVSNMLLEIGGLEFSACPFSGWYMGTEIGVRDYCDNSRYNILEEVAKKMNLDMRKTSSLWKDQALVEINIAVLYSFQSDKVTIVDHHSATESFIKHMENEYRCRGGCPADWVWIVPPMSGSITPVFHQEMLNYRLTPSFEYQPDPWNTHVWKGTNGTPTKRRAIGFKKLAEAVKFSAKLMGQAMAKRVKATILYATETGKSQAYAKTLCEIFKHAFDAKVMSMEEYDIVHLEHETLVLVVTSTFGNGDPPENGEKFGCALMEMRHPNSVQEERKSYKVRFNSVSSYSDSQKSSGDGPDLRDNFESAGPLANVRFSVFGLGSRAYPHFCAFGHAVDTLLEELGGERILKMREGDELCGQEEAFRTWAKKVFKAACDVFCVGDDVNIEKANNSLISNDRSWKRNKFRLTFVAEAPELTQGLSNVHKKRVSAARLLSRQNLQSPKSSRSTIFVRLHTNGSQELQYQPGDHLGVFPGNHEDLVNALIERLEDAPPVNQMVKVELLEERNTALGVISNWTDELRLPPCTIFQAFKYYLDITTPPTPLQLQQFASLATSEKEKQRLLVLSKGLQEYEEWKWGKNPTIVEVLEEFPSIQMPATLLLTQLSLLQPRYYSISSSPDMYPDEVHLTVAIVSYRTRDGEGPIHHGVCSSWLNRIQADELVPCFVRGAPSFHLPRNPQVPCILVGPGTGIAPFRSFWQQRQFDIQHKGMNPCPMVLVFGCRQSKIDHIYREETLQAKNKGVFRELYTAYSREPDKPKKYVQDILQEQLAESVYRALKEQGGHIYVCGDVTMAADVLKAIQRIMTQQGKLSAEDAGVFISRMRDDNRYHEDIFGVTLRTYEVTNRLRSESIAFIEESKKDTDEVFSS

## N/C(=N/CC1COc2ccccc2O1)NO (stereo not drawn)
[1]
  Activity: 0.8 µM
[2]
  Activity: 0.9 µM

## N=C(N)NCC1COc2ccccc2O1 (stereo not drawn)
[1]
  Activity: < 0.1 µM
[2]
  Activity: < 0.1 µM

## N=C(N)NCCN1CCCCCCC1
[1]
  Activity: < 0.1 µM
[2]
  Activity: < 0.1 µM

## N/C(=N/CC1COC2(CCCCC2)O1)NO (stereo not drawn)
[3]
  residual activity: 50%
[1]
  Activity: 1.2 µM
[4]
  residual activity: 30%
[2]
  Activity: 1.6 µM
[5]
  residual activity: < 2%
[6]
  residual activity: 100%
[7]
  residual activity: 18%

## N=C(N)NCCC[C@H](N)C(=O)O
[8]
  Activity: 14.5 µM

## N=C(N)NCC1COC2(CCCCC2)O1 (stereo not drawn)
[1]
  Activity: < 0.1 µM
[2]
  Activity: < 0.1 µM

## N/C(=N\O)NCCN1CCCCCCC1
[1]
  Activity: 0.3 µM
[2]
  Activity: 0.2 µM
